Reference: PubChem BioAssay
The source made the active and inactive calls. Cut-off read from the data, not from the text of the source, unless noted: active = inhibition above about 30%; inactive = the rest.

Legend:
[1] = SK-BR-3 cell growth inhibitors, pilot screen, 24 h, human (AID 572;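 active = viability at or below 10% of carrier control in both of two separate runs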;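 note: compound exposure lasted between 18 and 24 h rather than exactly 24 h; 100% = carrier-treated control wells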); conditions: SK-BR-3 viability, CellTiter-Glo luminescence, at 10 µM, stronger effect = lower value
[2] = HUVEC growth inhibition – cell-based, human, primary screen (AID 575;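 active = viability at or below 30% in both replicate assays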;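 note: 100% = median of untreated cell wells with 0.1% DMSO on each plate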); conditions: HUVEC proliferation, CellTiter-Glo luminescence, 72 h; at 10 µM; stronger effect = lower value
Method in brief: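 Test system: HUVEC primary cells. Quantity: 1250 endothelial cells in each well. Dosing: single-point 10 µM, DMSO 0.1% final. Incubation: 72 h treatment at 37 °C. Measured by: CTG luminescence. Control set: DMSO cell controls and MePR drug controls. Plate: collagen-coated 384-well format.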

[3] = growth inhibitors of H69AR lung tumor, primary screen, human, duplicate replicates (AID 580;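 active = viability at or under a set limit in both replicates, limit being median viability minus 3 SD, cut at about 48% in these data, passing the limit was not always enough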;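 note: 100% = mean luminescence of untreated wells and 0% = no signal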); conditions: H69AR lung tumor cells viability, ATP luminescence, 72 h; at 10 µM; stronger effect = lower value
[4] = reversal of MRP1-mediated doxorubicin resistance, pilot screen, H69AR cells, doxorubicin co-treatment (AID 601;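 active = viability loss from added drug above about 55%, and viability with drug at most 40%, in both replicates, limit read from the data, passing the limit was not always enough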); conditions: CellTiter-Glo, 72 h, at 10 µM; for differential viability (reversal): stronger effect = higher value
[5] = 384-well plate pilot, post-Golgi transport modulator project, inhibition of yeast transport mutant growth (AID 636; in the data active = inhibition above about 31%); conditions: absorbance 615 nm, about 18 h, stronger effect = higher value
[6] = growth suppression of yeast trafficking mutant, preliminary HTS, modulators of trafficking downstream of Golgi apparatus project, 1536-format plate, OD 615 nm (AID 637); conditions: yeast transport mutant growth, absorbance 615 nm, 18 h; stronger effect = higher value
[7] = H69AR cells + 2 uM doxorubicin, measured here: viability with 2 uM doxorubicin, stronger effect = lower value
[8] = H69AR cells, compound alone cytotoxicity

| SMILES | viability [1] | viability [2] | viability [3] | differential viability (reversal) ([4]; H69AR cells + 2 uM doxorubicin) | viability [4, 7] [%] | viability [4, 8] [%] | inhibition [5] | inhibition [6] |
| --- | --- | --- | --- | --- | --- | --- | --- | --- |
| COc1ccc(N2C(=O)C(Cl)=C(N3CCCC3)C2=O)cc1 | 97% (inactive) | 86.1% (inactive) | 94.7% (inactive) | 9.9% (inactive) | 84.8 | 94.7 | -6.08% (inactive) | -6.18% (inactive) |
| CCOc1ccc(NC(=O)COC(=O)Cn2cnnn2)cc1OCC | 86% (inactive) | 106% (inactive) | 107% (inactive) | -0.92% (inactive) | 108 | 107 | 1.23% (inactive) | -0.36% (inactive) |
| COC(=O)CS(=O)(=O)c1nnc([C@H](Cc2ccccc2)NC(=O)OC(C)(C)C)o1 | 77.5% (inactive) | 3.82% (active) | 1.21% (active) | 0.515% (inactive) | 0.69 | 1.21 | -5.45% (inactive) | -12.3% (inactive) |
| CC(=O)Nc1ccc(S(=O)(=O)N2CCN(c3cc(C)nc4ccccc34)CC2)cc1 | 103% (inactive) | 96.7% (inactive) | 87.1% (inactive) | 0.84% (inactive) | 86.2 | 87.1 | -5.41% (inactive) | -3.09% (inactive) |
| COc1cc(CO)cc(-c2cc(CO)cc(OC)c2OC)c1OC | 82% (inactive) | 95.8% (inactive) | 92.5% (inactive) | 1.68% (inactive) | 90.9 | 92.5 | -8.67% (inactive) | -6.91% (inactive) |
| CN(C)CCN(Cc1ccccc1)c1ccccn1 | 100% (inactive) | 89.1% (inactive) | 101% (inactive) | 8.55% (inactive) | 92.7 | 101 | 3.38% (inactive) | -0.67% (inactive) |
| CC1=C(C(=O)N2CCOCC2)C(c2ccsc2)C2=C(CCCC2=O)N1 (centres undefined) | 96% (inactive) | 107% (inactive) | 90.4% (inactive) | -0.065% (inactive) | 90.5 | 90.4 | -2.47% (inactive) | 7.74% (inactive) |
| CC(=O)OCC1=C(C(=O)O)N2C(=O)[C@@H](NC(=O)Cc3cccs3)[C@H]2SC1 | 141% (inactive) | 94.8% (inactive) | 94.2% (inactive) | 3.98% (inactive) | 90.2 | 94.2 | -4.81% (inactive) | 8.5% (inactive) |
| COCCn1c(Sc2nc(C)cs2)nc2c1c(=O)[nH]c(=O)n2C | 85% (inactive) | 106% (inactive) | 101% (inactive) | 4.51% (inactive) | 96.6 | 101 | -5.07% (inactive) | 3.45% (inactive) |
| Cc1onc(-c2c(F)cccc2Cl)c1C(=O)Nc1nc2c(s1)CCCC2 | 109% (inactive) | 92.7% (inactive) | 77.3% (inactive) | -27% (inactive) | 104 | 77.3 | -3.29% (inactive) | -1.09% (inactive) |
| CC(C)c1cc(C(=O)Nc2cccnc2)no1 | 110% (inactive) | 105% (inactive) | 97.3% (inactive) | -0.865% (inactive) | 98.2 | 97.3 | -7.73% (inactive) | -0.18% (inactive) |
| NS(=O)(=O)c1cc2c(cc1Cl)NCNS2(=O)=O | 73% (inactive) | 97.2% (inactive) | 91.3% (inactive) | -5.11% (inactive) | 96.4 | 91.3 | 0.65% (inactive) | 1.17% (inactive) |
| CCOC(=O)c1ccc(CNC(=O)C(Cc2c[nH]c3ccccc23)NC(C)=O)o1 (centres undefined) | 90% (inactive) | 90.3% (inactive) | 101% (inactive) | 8.63% (inactive) | 92.3 | 101 | -6.99% (inactive) | 0.36% (inactive) |
| O=C(CSc1ncn[nH]1)NC1CC2CCC1C2 (centres undefined) | 94% (inactive) | 103% (inactive) | 98% (inactive) | -22.4% (inactive) | 120 | 98 | -5.34% (inactive) | -1.82% (inactive) |
| CCC(C(=O)N1CCc2cc(OC)c(OC)cc2C1)c1ccccc1 (centres undefined) | 99% (inactive) | 109% (inactive) | 94.5% (inactive) | 2.46% (inactive) | 92 | 94.5 | -4.52% (inactive) | -11.9% (inactive) |
| COc1ccc(-c2nnc(SCc3nnc(-c4ccc(Cl)cc4)o3)n2-c2ccccc2)cc1 | 73% (inactive) | 55.6% (inactive) | 84.3% (inactive) | 4.27% (inactive) | 80 | 84.3 | -2.27% (inactive) | 15.4% (inactive) |
| CCn1cc(C(=O)O)c(=O)c2ccc(C)nc21 | 106% (inactive) | 92.1% (inactive) | 101% (inactive) | 0.53% (inactive) | 100 | 101 | -0.78% (inactive) | -3.83% (inactive) |
| Cc1ccc2c(c1C)NC(=O)C2(O)CC(=O)c1ccc2c(c1)OCO2 (centres undefined) | 88% (inactive) | 83.2% (inactive) | 88% (inactive) | -5.94% (inactive) | 94 | 88 | -1.1% (inactive) | 2.9% (inactive) |
